From PubChem
Compounds with a hit are over-represented: about 3.8% of the library has one in this group of screens.
RAM inhibit = inhibitors of the yeast RAM network. S. cerevisiae dse1pr::URA3 reporter, 5-FOA growth OD615, 2 d; analog-sensitive cbk1-as2 kinase mutant strain. inhibition, % at 50 µM. 190,000 tested, 1.8% active;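 active = inhibition above a set limit, 3 SD over mean compound inhibition, cut at about 8.4% in these data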;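 also: inhibition rescues growth on 5-FOA so higher OD means more RAM inhibition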
sdo1 growth = sdo1-depleted yeast growth rescue; 140,000 tested, 0.21% active; z-score at 10 µM; AID 817; S. cerevisiae sdo1-depleted JHY4D growth rescue, OD600 30 h; stronger effect = higher value; pdr5 snq2 efflux-pump mutant strain;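 active = z-score above 3 at both the 24 hr and the 30 hr optical density reads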
Measles CPE = protection of cells from measles virus. Measles virus-infected cells, CPE protection, absorbance. protection (pct of control), % at 4 µM. 140,000 tested, 1.5% active; in the data active = protection mostly above about 24%, no sharp cut-off; inactive = mostly below about 26%
BB579 growth dn = reduces growth of yeast BB579 in restrictive medium | S. cerevisiae BB579 growth, OD615, 48 h | inhibition, % at 10 µM | 140,000 tested, 0.51% active | AID 804;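 active = inhibition above a set limit, 3 SD over the mean compound inhibition, cut at about 44% in these data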
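controls = amphotericin B 10 µg/mL, positive | assay system = DeaD yeast strain BB579 | schedule = 48 h compound exposure at 30 °C after 4 h preincubation | detection = OD615 turbidity measurement | medium = restrictive CSMM-D medium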
Yeast lifespan up = yeast lifespan extension | S. cerevisiae growth with nicotinamide, OD615; deaD strain in restrictive glucose medium | inhibition of the nicotinamide effect, % at 10 µM | 130,000 tested, 0.68% active | AID 775;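 active = inhibition above a set limit, placed 3 SD over the median of all compounds, cut at about 26% in these data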
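assay system = DeaD-strain S. cerevisiae | measured by = absorbance at 615 nm | probe or stimulus = nicotinamide 1.5 mM | buffer or medium = CSMM-D glucose medium, restrictive | times = 48 h at 30 °C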
A number is an active result; - = inactive; . = no result given.

SMILES	RAM inhibit	sdo1 growth	Measles CPE	BB579 growth dn	Yeast lifespan up
O=C1[C@@H]2[C@H](C(=O)N1Cc1cccnc1)[C@H]1C=C[C@@H]2C1	-	-	-	-	-
O=C(Nc1cccc(Cl)c1Cl)c1cc(S(=O)(=O)NCCc2ccccc2)ccc1F	9.4	-	-	-	-
O=C(COC(=O)c1cc(=O)[nH]c(=O)[nH]1)Nc1cccc(S(=O)(=O)N2CCCCC2)c1	-	.	.	.	.
Cc1ccsc1C(=O)C1CCCN(Cc2cc(F)ccc2-n2cccn2)C1 (stereo not given)	-	.	.	.	.
O=c1[nH]c2ccc(Br)cc2c(-c2ccccc2)c1CN1CCOCC1	-	-	-	-	-
CN(C(=O)c1cccs1)c1ccc(OCC(=O)N2CCC(C(N)=O)CC2)cc1	-	.	.	.	.
COc1cc(C(=O)OCCNC(=O)c2ccncc2)cc(OC)c1OC	-	-	-	-	-
COc1cc(C2C3=C(CCCC3=O)Nc3[nH]n(-c4ccccc4)c(=O)c32)ccc1OC(C)=O (stereo not given)	-	.	.	.	.
CCN(CC)S(=O)(=O)c1cc(NC(=O)CCNC(=O)c2ccccc2Cl)ccc1C	-	-	-	-	-
CCOC(=O)c1cc(CC)sc1/N=C/c1c(O)ccc2ccccc12	-	-	-	-	32
C=CCn1c(C)cc(C(=O)COc2nncc3ccccc23)c1C	-	-	46	-	-
CCOc1ccc(C(=O)Nc2ccccc2-c2ccccc2)cc1Cl	-	-	-	-	-
O=C(O)CCn1cc(/C=C/C(=O)c2ccc(Cl)cc2)c(-c2ccc(Br)cc2)n1	-	-	-	52	-
O=C(CN1CCCCC1)Nc1ccccc1	-	-	30.3	-	-
CCOc1nc(NCCO)nc(Nc2cc(Cl)ccc2OC)n1	-	.	.	.	.
CCCn1c(C)cc(C(=O)COc2ccc(S(=O)(=O)N(CC)CC)cc2[N+](=O)[O-])c1C	8.4	-	-	-	-
COc1ccc(-c2nnn(CC(=O)c3ccc4c(c3)OCCO4)n2)cc1OC	-	-	27	-	.
CCn1c(SCc2cccc(F)c2)nc2c(c1=O)SCC2	-	.	.	.	.
COc1ccc(C2=NN(S(C)(=O)=O)C(c3cccs3)C2)cc1OC (stereo not given)	-	.	.	.	.
COc1ccc(N2C(=O)CC(N3CCC(O)(c4ccc(Cl)cc4)CC3)C2=O)cc1 (stereo not given)	-	-	26	-	-
COc1ccc(Oc2c(-c3ccc(O)cc3O)n[nH]c2C)cc1	-	-	.	-	-
COc1ccc2c(c1OC)C(=O)OC2Nn1cncn1 (stereo not given)	-	-	-	-	51
[2H]c1c([2H])c([2H])c(C(=O)c2sc(N3CCCCCC3)nc2-c2ccccc2)c([2H])c1[2H]	8.8	-	-	-	-
CCc1cc2cccc(C)c2nc1SCC(=O)Nc1cc(C)on1	-	.	.	.	.
CCCNC(=O)CCC(NS(=O)(=O)c1ccc(C)cc1)C(=O)NCCC (stereo not given)	-	-	-	-	80
SMILES	RAM inhibit	sdo1 growth	Measles CPE	BB579 growth dn	Yeast lifespan up
CCOC(=O)Cn1c(-c2nonc2NC(=O)c2ccccc2F)nc2ccccc21	-	-	50	-	-
CC(=O)Nc1cccc(OCC(=O)Nc2ccccc2)c1	-	-	-	-	-
CCOc1cccc(C(=O)Nc2ccc(N3CCN(S(C)(=O)=O)CC3)cc2)c1	-	-	-	-	-
Nc1ccnn1Cc1ccncc1	-	.	.	.	.
CC(O)C1CCC2C3CC[C@H]4CC(O)CCC4(C)C3CC3(OCCO3)C12C (stereo not given in full)	-	-	-	-	-
CC(C)CC1c2[nH]c3ccccc3c2CCN1C(=O)CCC(=O)N(C)C (stereo not given)	-	.	.	.	.
Cc1cc(C2=NNC(=NC3CC3)SC2)c(C)n1-c1c(C)n(C)n(-c2ccccc2)c1=O	-	-	-	-	-
O=C(Nc1ccc(Br)c2cccnc12)c1ccc(Cn2cc(Cl)cn2)o1	11	-	-	-	-
O=C(CCNC(=O)c1ccccc1Cl)Nc1nc(-c2ccc3ccccc3c2)cs1	-	-	-	-	-
O=C1C(Oc2ccccc2)C(c2cccs2)N1Cc1ccc2c(c1)OCO2 (stereo not given)	-	-	-	-	-
C=CCn1c(C)cc(C(=O)COC(=O)CNC(=O)c2ccccc2)c1C	-	-	26	-	-
CCCc1cc(=O)oc2cc(OCc3cccc(OC)c3)c(Cl)cc12	11	-	-	-	-
O=C(COC(=O)c1cc(-c2cccs2)nn1-c1ccccc1)Nc1ccc(Cl)c([N+](=O)[O-])c1	-	-	-	-	-
CCCCNc1c(N)n(CC(C)C)c(=O)[nH]c1=O	-	.	.	.	.
CCOC(=O)c1c(NC(=O)CSc2nncn2C)sc(C)c1C	-	-	-	-	-
O=C1NC2(CCCCC2)NN1c1ccccc1	-	-	-	-	-
CCC(C)(C)n1nnnc1CN1CCc2ccccc21	-	-	73	-	-
O=C(COC(=O)C1(c2ccc(Cl)cc2)CCCC1)Nc1ncc(C(F)(F)F)cc1Cl	8.9	-	-	-	-
CCOC(=O)/C=C/C(=O)N1CCc2ccccc21	-	-	25	-	-
CC1(C)NC(=O)N(CC(O)COc2ccccc2C(=O)N2CCCCC2)C1=O (stereo not given)	-	-	44	-	-
C=CCn1c(=O)/c(=C2/Sc3cc(OC)ccc3N2C)s/c1=C1\C(=O)N(CC)C(=S)N1C	11	.	.	.	.
C=CCn1c(C)cc(C(=O)CSc2nnc(Cc3ccccc3)o2)c1C	9.8	-	-	-	-
COc1ccc(C2=NN(C(C#N)c3ccc(OC)c(OC)c3)C(c3ccccc3)C2)cc1 (stereo not given)	8.5	-	-	-	-
O=C(NC(=S)Nc1nc2ccccc2s1)c1ccco1	8.8	-	-	-	-
CCn1c(SCC(=O)Nc2cc(C)on2)nnc1-c1ccco1	-	-	34.7	-	-
SMILES	RAM inhibit	sdo1 growth	Measles CPE	BB579 growth dn	Yeast lifespan up
Cc1ccc(C(=O)CSc2nnc(COc3cccc(C)c3)o2)cc1	9.9	-	-	-	-
CC(=O)Nc1ccc(N=Cc2c(O)c(C(=O)Nc3ccccc3)cc3ccccc23)cc1	-	.	.	.	.
COc1ccccc1OCCNC(=O)c1cc(F)c(F)cc1Cl	-	-	-	-	-
COc1ccccc1CNC(=O)C(CCSC)NS(=O)(=O)c1ccc2c(c1)oc(=O)n2C (stereo not given)	-	-	-	-	87
CC(=O)Oc1c(C(=O)c2nnc(C)o2)c(=O)n(C)c2ccccc12	-	-	-	-	54
CCOC(=O)C1CCN(C(=O)CS(=O)Cc2nc(-c3ccc(C)cc3)oc2C)CC1 (stereo not given)	-	-	46	-	-
CCOC(=O)c1ccc(N/C=C/C(=O)c2ccc(OC)c(OC)c2)cc1	-	-	-	-	-
CC(C)CCn1c(Cl)nc2c1c(=O)n(C)c(=O)n2C	-	-	-	-	-
Cc1cc(OCc2ccc(F)cc2)nc(-c2ccccc2O)n1	-	-	33	-	-
C/[N+]([O-])=C\C1C(=O)CC(C)(C)CC1=O	-	.	.	.	.
